What was measured:
[1] = molecular target: 5-hydroxytryptamine receptor 1D (Homo sapiens) (UniProt P28221); assay: Displacement of [3H]-5-CT from recombinant human 5HT1D receptor transiently expressed in HEKT cell membranes at 10 uM measured after 90 mins by microbeta scintillation counting method relative to control
Outline: (§1)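 Primary screen at 10 μM compound, expressed as % receptor inhibition, from at least three experiments.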

[2] = molecular target: Mu-type opioid receptor (Homo sapiens) (UniProt P35372); assay: Displacement of [3H]-DAMGO from human MOR stably expressed in HEK cell membranes at 10 uM after 90 mins by microbeta scintillation counting method relative to control; outline: as §1
[3] = molecular target: Alpha-1A adrenergic receptor (Homo sapiens, UniProt P35348); assay: Displacement of [3H]-prazosin from recombinant human alpha1A adrenergic receptor measured after 90 mins by microbeta scintillation counting method
[4] = molecular target: Nicotinic acetylcholine receptor alpha2/beta4 (Homo sapiens) (UniProt P02708+P30926); assay: Displacement of [3H]-epibatidine from recombinant human alpha2beta4 nACHR stably expressed in HEK cells at 10 uM measured after 90 mins by microbeta scintillation counting method relative to control; type: cell-based; outline: as §1
[5] = molecular target: Neuronal acetylcholine receptor; alpha3/beta2 (Homo sapiens) (UniProt P17787+P32297); assay: Displacement of [3H]-epibatidine from recombinant human alpha3beta2 nACHR stably expressed in HEK cells at 10 uM measured after 90 mins by microbeta scintillation counting method relative to control; type: cell-based; outline: as §1
[6] = molecular target: Neuronal acetylcholine receptor; alpha4/beta2 (Homo sapiens) (UniProt P17787+P43681); assay: Displacement of [3H]-epibatidine from recombinant human alpha4beta2 nACHR stably expressed in HEK cells at 10 uM measured after 90 mins by microbeta scintillation counting method relative to control; type: cell-based; outline: as §1
[7] = molecular target: 5-hydroxytryptamine receptor 1E (Homo sapiens) (UniProt P28566); assay: Displacement of [3H]-5-HT from recombinant human 5HT1E receptor stably expressed in HEK cell membranes at 10 uM measured after 90 mins by microbeta scintillation counting method relative to control; outline: as §1
[8] = molecular target: D2 dopamine receptor (Homo sapiens, UniProt P14416); assay: Agonist activity at recombinant human D2 receptor expressed in CHOK1 cells assessed as induction of beta arrestin2 recruitment measured after 30 mins by coelenterazine-based beta-galactosidase reporter gene assay; type: ADME, cell-based
[9] = molecular target: Histamine H1 receptor (Homo sapiens, UniProt P35367); assay: Displacement of [3H]-pyrilamine from recombinant human H1 receptor stably expressed in HEK cell membranes measured after 90 mins by microbeta scintillation counting method
[10] = molecular target: 5-hydroxytryptamine receptor 6 (Homo sapiens) (UniProt P50406); assay: Displacement of [3H]-LSD from recombinant human 5HT6 receptor stably expressed in HEK cell membranes at 10 uM measured after 90 mins by microbeta scintillation counting method relative to control; outline: as §1
[11] = molecular target: T1, D(3) dopamine receptor (Homo sapiens, UniProt P35462); assay: Antagonist activity at recombinant human D3 receptor expressed in CHOK1 cells assessed as inhibition of dopamine-induced beta arrestin2 recruitment preincubated for 30 mins followed by dopamine addition and measured after 90 mins by coelenterazine-based beta-galactosidase reporter gene assay; type: cell-based
[12] = molecular target: GABA-A receptor; anion channel (Rattus norvegicus) (UniProt O09028+P15431+P18506+P18508+P19969+P20236+P23574+P23576+P28471+P28473+P30191+P62813+P63079+P63138+Q91ZM7+Q9ES14); assay: Displacement of [3H]-muscimol from rat brain GABAA receptor at 10 uM measured after 90 mins by microbeta scintillation counting method relative to control; outline: as §1
[13] = molecular target: Histamine H2 receptor (Homo sapiens, UniProt P25021); assay: Displacement of [125I]-Iodo-aminopotentidine from human histamine H2 receptor expressed in stable HEK cells after 90 mins by microbeta scintillation counting method; type: cell-based
[14] = molecular target: T1, D(3) dopamine receptor; assay: Agonist activity at recombinant human D3 receptor expressed in CHOK1 cells assessed as induction of beta arrestin2 recruitment measured after 30 mins by coelenterazine-based beta-galactosidase reporter gene assay; type: cell-based
[15] = molecular target: Muscarinic acetylcholine receptor M1 (Homo sapiens) (UniProt P11229); assay: Displacement of [3H]-QNB/[3H]-NMS from human muscarinic M1 receptor expressed in stable CHO cells at 10 uM after 90 mins by microbeta scintillation counting method relative to control; type: cell-based; outline: as §1
[16] = molecular target: Delta-type opioid receptor (Homo sapiens) (UniProt P41143); assay: Displacement of [3H]-DADLE from human DOR stably expressed in HEK cell membranes at 10 uM after 90 mins by microbeta scintillation counting method relative to control; outline: as §1
[17] = molecular target: D(1A) dopamine receptor (Homo sapiens, UniProt P21728); assay: Agonist activity at recombinant human D1 receptor expressed in CHOK1 cells assessed as induction of beta arrestin2 recruitment measured after 30 mins by coelenterazine-based beta-galactosidase reporter gene assay; type: cell-based
[18] = molecular target: Neuronal acetylcholine receptor; alpha4/beta4 (Homo sapiens) (UniProt P30926+P43681); assay: Displacement of [3H]-epibatidine from recombinant human alpha4beta4 nACHR stably expressed in HEK cells at 10 uM measured after 90 mins by microbeta scintillation counting method relative to control; type: cell-based; outline: as §1
[19] = molecular target: Beta-3 adrenergic receptor (Homo sapiens) (UniProt P13945); assay: Displacement of [3H]-CGP12177 from recombinant human beta3 adrenergic stably expressed in HEK Flp-In cells at 10 uM measured after 90 mins by microbeta scintillation counting method relative to control; type: cell-based; outline: as §1
[20] = molecular target: 5-hydroxytryptamine receptor 3A (Homo sapiens) (UniProt P46098); assay: Displacement of [3H]-GR65630 from recombinant human 5HT3 receptor transiently expressed in HEKT cell membranes at 10 uM measured after 90 mins by microbeta scintillation counting method relative to control; outline: as §1
[21] = molecular target: Sodium-dependent dopamine transporter (Homo sapiens) (UniProt Q01959); assay: Displacement of [3H]-Win35428 from recombinant human DAT stably expressed in HEK cells at 10 uM measured after 90 mins by microbeta scintillation counting method relative to control; type: cell-based; outline: as §1
[22] = molecular target: Nicotinic acetylcholine receptor alpha2/beta2 (Homo sapiens) (UniProt P02708+P17787); assay: Displacement of [3H]-epibatidine from recombinant human alpha2beta2 nACHR stably expressed in HEK cells at 10 uM measured after 90 mins by microbeta scintillation counting method relative to control; type: cell-based; outline: as §1
[23] = molecular target: T1, D(3) dopamine receptor; assay: Displacement of [3H]N-methylspiperone from D3 receptor (unknown origin) measured after 90 mins by microbeta scintillation counting method relative to control
[24] = molecular target: 5-hydroxytryptamine receptor 1A (Homo sapiens, UniProt P08908); assay: Displacement of [3H]-Way100635 from recombinant human 5HT1A receptor transiently expressed in CHO cell membranes measured after 90 mins by microbeta scintillation counting method
[25] = molecular target: 5-hydroxytryptamine receptor 2B (Homo sapiens, UniProt P41595); assay: Displacement of [3H]-LSD from recombinant human 5HT2B receptor stably expressed in HEK cell membranes measured after 90 mins by microbeta scintillation counting method
[26] = molecular target: Muscarinic acetylcholine receptor M5 (Homo sapiens) (UniProt P08912); assay: Displacement of [3H]-QNB/[3H]-NMS from human muscarinic M5 receptor expressed in stable CHO cells at 10 uM after 90 mins by microbeta scintillation counting method relative to control; type: cell-based; outline: as §1
Sequence of Muscarinic acetylcholine receptor M5 (Homo sapiens) (P08912 whole entry): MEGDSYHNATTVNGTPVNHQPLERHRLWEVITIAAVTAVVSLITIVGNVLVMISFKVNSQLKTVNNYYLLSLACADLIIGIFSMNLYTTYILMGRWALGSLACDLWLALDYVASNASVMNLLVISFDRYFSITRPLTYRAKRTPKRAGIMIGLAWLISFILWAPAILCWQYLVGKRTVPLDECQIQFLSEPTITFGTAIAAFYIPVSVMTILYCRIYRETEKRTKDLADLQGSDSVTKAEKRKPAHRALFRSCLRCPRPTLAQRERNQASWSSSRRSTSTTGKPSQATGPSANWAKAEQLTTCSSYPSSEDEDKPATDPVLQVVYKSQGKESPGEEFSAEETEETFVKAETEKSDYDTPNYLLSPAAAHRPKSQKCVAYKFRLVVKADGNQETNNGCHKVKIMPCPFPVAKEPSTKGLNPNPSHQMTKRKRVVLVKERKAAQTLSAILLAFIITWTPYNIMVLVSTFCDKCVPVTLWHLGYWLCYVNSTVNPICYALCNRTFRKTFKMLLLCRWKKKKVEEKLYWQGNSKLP

T1 sequence (P35462 whole entry): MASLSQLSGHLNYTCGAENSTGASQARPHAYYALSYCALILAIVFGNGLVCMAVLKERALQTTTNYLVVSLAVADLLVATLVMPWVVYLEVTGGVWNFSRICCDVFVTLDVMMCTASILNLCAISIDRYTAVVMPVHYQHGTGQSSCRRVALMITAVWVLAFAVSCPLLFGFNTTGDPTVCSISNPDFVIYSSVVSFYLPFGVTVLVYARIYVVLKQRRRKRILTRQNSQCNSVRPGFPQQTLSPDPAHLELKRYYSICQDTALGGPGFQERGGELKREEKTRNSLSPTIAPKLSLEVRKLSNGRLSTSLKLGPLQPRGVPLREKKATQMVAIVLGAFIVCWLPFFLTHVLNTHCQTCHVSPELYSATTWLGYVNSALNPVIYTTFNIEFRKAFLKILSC
Sequence of Sodium-dependent dopamine transporter (Homo sapiens) (Q01959 whole entry): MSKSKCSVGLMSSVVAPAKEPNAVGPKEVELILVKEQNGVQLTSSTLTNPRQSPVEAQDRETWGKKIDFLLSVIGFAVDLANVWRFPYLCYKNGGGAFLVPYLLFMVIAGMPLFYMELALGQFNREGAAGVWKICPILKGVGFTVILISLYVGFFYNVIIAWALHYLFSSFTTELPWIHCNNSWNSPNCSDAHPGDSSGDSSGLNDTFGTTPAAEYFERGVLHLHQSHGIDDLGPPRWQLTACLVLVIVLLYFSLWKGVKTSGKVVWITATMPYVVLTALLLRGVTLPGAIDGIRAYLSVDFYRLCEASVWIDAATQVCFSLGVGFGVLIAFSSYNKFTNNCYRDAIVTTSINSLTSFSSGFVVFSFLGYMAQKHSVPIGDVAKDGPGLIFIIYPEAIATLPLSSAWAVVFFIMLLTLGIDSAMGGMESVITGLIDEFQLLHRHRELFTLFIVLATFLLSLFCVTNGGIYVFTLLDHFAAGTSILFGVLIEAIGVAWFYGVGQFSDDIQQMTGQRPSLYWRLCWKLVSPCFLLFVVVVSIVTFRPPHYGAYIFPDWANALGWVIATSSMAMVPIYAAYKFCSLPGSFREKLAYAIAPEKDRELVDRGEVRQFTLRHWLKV
Sequence of Muscarinic acetylcholine receptor M1 (Homo sapiens) (P11229 whole entry): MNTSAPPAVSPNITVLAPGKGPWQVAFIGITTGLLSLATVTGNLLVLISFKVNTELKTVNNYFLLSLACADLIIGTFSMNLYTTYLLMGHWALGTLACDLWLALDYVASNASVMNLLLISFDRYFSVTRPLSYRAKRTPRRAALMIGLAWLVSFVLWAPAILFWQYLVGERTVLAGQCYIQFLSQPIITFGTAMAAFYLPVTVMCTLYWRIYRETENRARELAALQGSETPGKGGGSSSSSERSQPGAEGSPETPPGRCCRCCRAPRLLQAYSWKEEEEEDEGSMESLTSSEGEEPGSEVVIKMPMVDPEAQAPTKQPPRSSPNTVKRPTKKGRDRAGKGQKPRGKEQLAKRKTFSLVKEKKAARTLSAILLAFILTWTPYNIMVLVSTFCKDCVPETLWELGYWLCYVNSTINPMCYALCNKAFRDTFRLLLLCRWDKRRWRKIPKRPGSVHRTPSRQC
Sequence of Mu-type opioid receptor (Homo sapiens) (P35372 whole entry): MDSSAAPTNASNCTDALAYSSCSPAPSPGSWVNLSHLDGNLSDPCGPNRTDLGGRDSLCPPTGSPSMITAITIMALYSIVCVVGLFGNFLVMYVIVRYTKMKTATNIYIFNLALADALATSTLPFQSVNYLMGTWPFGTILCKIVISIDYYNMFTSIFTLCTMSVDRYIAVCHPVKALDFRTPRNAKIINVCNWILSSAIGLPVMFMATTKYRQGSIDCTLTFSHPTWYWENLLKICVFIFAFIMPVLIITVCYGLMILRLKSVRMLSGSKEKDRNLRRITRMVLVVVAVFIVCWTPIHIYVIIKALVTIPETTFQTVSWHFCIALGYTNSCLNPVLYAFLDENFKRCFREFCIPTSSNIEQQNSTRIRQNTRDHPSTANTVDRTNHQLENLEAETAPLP
Sequence of 5-hydroxytryptamine receptor 6 (Homo sapiens) (P50406 whole entry): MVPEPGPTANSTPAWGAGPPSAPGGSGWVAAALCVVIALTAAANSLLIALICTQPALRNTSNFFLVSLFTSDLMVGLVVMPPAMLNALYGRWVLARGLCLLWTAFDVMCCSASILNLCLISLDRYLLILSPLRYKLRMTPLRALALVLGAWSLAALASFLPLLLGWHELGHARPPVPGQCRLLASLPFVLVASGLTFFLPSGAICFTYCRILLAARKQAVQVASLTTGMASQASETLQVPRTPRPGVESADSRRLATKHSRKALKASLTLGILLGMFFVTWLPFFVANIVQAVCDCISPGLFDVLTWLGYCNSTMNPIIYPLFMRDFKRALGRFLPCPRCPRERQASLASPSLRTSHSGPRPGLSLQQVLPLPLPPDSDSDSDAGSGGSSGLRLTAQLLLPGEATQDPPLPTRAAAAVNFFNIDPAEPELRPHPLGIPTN
Sequence of Histamine H2 receptor (P25021 whole entry): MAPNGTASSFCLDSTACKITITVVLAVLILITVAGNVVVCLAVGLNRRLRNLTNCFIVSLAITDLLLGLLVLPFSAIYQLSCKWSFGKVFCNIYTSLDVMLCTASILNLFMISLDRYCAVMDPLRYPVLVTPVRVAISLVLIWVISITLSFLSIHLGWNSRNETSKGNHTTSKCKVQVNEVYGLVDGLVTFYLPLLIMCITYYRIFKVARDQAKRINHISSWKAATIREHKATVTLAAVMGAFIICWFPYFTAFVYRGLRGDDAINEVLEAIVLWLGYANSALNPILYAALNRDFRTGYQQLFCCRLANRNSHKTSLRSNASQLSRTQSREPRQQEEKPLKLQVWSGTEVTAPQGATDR
Sequence of Alpha-1A adrenergic receptor (P35348 whole entry): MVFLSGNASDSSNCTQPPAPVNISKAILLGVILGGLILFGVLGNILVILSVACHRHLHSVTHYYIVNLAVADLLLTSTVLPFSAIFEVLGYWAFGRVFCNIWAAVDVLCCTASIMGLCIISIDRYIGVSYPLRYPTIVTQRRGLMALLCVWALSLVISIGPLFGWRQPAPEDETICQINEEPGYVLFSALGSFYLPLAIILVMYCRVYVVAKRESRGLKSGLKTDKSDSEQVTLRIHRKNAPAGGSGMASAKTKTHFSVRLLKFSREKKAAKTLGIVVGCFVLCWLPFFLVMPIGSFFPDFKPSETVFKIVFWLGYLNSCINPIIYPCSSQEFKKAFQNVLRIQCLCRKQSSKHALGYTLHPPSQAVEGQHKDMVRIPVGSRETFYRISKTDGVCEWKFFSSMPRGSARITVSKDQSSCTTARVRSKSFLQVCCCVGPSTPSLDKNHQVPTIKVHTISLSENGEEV
Sequence of Histamine H1 receptor (P35367 whole entry): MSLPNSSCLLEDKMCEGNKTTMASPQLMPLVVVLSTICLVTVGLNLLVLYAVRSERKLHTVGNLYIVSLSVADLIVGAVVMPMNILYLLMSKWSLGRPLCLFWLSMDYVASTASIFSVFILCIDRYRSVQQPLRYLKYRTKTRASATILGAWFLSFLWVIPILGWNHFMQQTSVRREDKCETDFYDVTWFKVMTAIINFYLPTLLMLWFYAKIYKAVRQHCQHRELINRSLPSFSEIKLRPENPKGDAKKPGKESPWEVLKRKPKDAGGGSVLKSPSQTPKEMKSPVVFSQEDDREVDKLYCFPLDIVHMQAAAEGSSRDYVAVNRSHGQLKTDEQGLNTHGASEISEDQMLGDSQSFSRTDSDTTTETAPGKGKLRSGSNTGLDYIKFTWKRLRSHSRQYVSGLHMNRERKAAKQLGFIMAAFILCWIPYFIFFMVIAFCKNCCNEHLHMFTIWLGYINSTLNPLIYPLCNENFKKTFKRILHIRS
Sequence of 5-hydroxytryptamine receptor 1E (Homo sapiens) (P28566 whole entry): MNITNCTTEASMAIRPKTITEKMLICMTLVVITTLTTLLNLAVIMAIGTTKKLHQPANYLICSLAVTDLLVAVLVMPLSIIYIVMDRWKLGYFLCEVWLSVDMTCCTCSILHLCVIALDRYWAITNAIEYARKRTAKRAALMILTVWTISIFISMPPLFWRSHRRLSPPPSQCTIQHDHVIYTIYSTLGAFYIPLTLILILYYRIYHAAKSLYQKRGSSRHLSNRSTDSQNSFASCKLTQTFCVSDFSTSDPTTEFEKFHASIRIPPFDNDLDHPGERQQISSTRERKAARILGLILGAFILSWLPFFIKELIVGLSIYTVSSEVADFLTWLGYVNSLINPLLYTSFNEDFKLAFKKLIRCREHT
Sequence of D2 dopamine receptor (P14416 whole entry): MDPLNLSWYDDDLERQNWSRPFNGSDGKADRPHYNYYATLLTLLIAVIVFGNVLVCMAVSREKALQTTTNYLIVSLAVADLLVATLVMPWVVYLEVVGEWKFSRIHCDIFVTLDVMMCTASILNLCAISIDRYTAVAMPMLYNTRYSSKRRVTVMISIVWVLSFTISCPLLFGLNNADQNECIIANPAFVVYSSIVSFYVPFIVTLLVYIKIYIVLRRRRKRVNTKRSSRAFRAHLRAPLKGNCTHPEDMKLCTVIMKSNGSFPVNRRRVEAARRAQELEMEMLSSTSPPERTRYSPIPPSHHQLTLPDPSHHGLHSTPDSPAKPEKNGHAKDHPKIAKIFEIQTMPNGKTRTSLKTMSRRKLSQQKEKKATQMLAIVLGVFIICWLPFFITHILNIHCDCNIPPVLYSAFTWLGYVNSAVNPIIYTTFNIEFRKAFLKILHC

Row | inhibition [1] [%] | inhibition [2] [%] | Ki [3] [nM] | inhibition [4] [%] | inhibition [5] [%] | inhibition [6] [%] | inhibition [7] [%] | Ki [9] [nM] | inhibition [10] [%] | IC50 [11] [nM] | inhibition [12] [%] | Ki [13] [nM] | inhibition [15] [%] | inhibition [16] [%] | EC50 [17] | inhibition [18] [%] | inhibition [19] [%] | inhibition [20] [%] | inhibition [21] [%] | inhibition [22] [%] | SMILES | further results
1 | > 50 | < 50 | 49 | < 50 | < 50 | < 50 | < 50 | 40 | < 50 | 8.7 | < 50 | 871 | < 50 | < 50 | Not Active | < 50 | < 50 | < 50 | < 50 | < 50 | COc1ccccc1N1CCN(CCCSc2nnc(-c3ccccc3)n2C)CC1 | EC50 ([8]; read-out: EC50): 254 nM; EC50 ([14]; read-out: EC50): 167 nM; Ki [23]: 6 nM; Ki [24]: 0.9 nM; Ki [25]: 42 nM; inhibition [26]: < 50%
2 | < 50 | < 50 | 2180 | < 50 | < 50 | < 50 | < 50 | 8 | < 50 | 41.4 | < 50 | 596 | 54 | < 50 | Not Active | < 50 | < 50 | < 50 | < 50 | < 50 | COc1ccccc1N1CCC2(CCN(CCCSc3nnc(-c4ccccc4)n3C)CC2)CC1 | EC50 [8]: Not Active; EC50 [14]: Not Active; Ki [23]: 94 nM; Ki [24]: 1300 nM; Ki [25]: 2140 nM; inhibition [26]: < 50%
